Consider 16 molecules from ChEMBL document CHEMBL2321766, “Optimization of a Novel Series of TRPV4 Antagonists with In Vivo Activity in a Model of Pulmonary Edema” (ACS Med Chem Lett, 2013).

Series [1] has as its target T1, Transient receptor potential cation channel subfamily V member 4 (Homo sapiens, UniProt Q9HBA0). The series is described as follows: Antagonist activity at human recombinant TRPV4 expressed in BacMam virus infected HEK MSRII cells assessed as inhibition of GSK634775-induced calcium […] treated 10 mins prior to TRPV4 agonist, GSK634775 by FLIPR assay.
Series [2] concerns Plasma. The series is described as follows: Stability of the compound in Sprague-Dawley rat plasma at 1 mg/kg, iv by HPLC-MS/MS analysis. The note with it: in vivo. It counts as ADME, organism-based. Details: dose 1 mg/kg, route intravenous.
Series [3] concerns Plasma. Kind of series: (§1) Half life in Sprague-Dawley rat plasma at 2 mg/kg, po by HPLC-MS/MS analysis. Details: dose 2 mg/kg, route oral. The note with it: in vivo, BLD = below limit of detection. It counts as ADME, organism-based.
A short description of series [4]: Oral bioavailability in Sprague-Dawley rat at 2 mg/kg by HPLC-MS/MS analysis. It counts as ADME, organism-based. The note with it: in vivo.
The nature of series [5]: as §1. The arrangement: dose 2 mg/kg, route oral. It counts as ADME, organism-based. The note with it: Sprague-Dawley, plasma.
Series [6] can be described thus: Clearance in Sprague-Dawley rat plasma at 1 mg/kg, iv by HPLC-MS/MS analysis. It counts as ADME, organism-based. The arrangement: dose 1 mg/kg, route intravenous.
In series [7] the target is Sodium channel protein type 5 subunit alpha (Homo sapiens, UniProt Q14524). Kind of series: Inhibition of human Nav1.5 expressed in HEK293 cells at >10 uM. It counts as cell-based.
Chain of Sodium channel protein type 5 subunit alpha (Q14524 whole entry): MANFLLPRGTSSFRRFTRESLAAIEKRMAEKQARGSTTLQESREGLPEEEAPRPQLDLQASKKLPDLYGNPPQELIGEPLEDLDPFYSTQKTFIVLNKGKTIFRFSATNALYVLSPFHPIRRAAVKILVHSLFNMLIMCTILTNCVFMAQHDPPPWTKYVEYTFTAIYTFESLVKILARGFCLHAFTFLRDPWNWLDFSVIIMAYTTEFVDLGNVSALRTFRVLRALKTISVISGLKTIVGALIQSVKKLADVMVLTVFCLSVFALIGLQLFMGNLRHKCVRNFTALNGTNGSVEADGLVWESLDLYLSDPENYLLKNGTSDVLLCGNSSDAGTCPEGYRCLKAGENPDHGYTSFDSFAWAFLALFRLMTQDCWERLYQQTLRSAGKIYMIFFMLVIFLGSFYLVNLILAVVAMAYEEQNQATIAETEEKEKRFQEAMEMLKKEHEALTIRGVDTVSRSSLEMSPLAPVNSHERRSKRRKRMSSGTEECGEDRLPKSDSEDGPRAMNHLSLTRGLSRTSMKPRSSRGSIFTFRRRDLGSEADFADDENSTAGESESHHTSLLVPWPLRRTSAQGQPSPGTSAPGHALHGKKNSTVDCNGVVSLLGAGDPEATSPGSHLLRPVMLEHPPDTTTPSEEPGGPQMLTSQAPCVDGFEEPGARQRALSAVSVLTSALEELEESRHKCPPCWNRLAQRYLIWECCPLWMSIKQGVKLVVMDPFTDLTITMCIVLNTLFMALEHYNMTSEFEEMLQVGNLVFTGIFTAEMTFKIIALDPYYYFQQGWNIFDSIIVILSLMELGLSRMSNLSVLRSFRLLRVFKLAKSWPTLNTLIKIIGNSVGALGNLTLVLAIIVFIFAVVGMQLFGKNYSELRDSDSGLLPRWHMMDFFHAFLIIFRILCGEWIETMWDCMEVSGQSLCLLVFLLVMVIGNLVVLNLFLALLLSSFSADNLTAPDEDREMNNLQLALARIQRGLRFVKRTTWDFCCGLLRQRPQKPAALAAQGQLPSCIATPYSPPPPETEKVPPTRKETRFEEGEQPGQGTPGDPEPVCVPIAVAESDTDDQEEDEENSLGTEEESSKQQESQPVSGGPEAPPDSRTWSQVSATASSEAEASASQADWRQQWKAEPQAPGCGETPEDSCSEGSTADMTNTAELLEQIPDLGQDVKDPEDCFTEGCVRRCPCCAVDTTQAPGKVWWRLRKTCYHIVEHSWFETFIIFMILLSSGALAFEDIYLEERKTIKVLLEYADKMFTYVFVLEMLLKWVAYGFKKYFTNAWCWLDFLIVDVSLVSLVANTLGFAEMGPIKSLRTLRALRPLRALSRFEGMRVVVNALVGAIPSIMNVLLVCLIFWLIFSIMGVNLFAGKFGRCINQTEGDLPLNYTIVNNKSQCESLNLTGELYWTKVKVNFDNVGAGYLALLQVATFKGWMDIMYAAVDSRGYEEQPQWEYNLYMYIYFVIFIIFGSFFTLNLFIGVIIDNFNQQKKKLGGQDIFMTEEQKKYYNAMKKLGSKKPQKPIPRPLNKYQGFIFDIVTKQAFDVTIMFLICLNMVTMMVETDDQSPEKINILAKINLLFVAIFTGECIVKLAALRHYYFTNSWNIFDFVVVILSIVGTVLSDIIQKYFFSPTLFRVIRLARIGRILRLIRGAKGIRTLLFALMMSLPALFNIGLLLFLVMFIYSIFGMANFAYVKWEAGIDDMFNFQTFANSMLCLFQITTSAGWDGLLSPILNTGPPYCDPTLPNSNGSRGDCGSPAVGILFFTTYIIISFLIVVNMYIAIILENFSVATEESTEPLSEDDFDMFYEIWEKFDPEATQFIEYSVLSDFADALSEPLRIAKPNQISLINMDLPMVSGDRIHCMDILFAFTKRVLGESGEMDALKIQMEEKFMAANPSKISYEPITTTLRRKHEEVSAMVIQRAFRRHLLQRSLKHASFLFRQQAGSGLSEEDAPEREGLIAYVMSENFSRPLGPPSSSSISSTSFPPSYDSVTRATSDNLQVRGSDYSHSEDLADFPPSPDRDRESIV
In series [8] the target is Potassium voltage-gated channel subfamily A member 5 (Homo sapiens) (UniProt P22460). The series is described as follows: Inhibition of human Kv1.5 expressed in CHO cells assessed as decrease in channel current at > 10 uM by patch clamp analysis. It counts as cell-based.
Chain of Potassium voltage-gated channel subfamily A member 5 (Homo sapiens) (P22460 whole entry): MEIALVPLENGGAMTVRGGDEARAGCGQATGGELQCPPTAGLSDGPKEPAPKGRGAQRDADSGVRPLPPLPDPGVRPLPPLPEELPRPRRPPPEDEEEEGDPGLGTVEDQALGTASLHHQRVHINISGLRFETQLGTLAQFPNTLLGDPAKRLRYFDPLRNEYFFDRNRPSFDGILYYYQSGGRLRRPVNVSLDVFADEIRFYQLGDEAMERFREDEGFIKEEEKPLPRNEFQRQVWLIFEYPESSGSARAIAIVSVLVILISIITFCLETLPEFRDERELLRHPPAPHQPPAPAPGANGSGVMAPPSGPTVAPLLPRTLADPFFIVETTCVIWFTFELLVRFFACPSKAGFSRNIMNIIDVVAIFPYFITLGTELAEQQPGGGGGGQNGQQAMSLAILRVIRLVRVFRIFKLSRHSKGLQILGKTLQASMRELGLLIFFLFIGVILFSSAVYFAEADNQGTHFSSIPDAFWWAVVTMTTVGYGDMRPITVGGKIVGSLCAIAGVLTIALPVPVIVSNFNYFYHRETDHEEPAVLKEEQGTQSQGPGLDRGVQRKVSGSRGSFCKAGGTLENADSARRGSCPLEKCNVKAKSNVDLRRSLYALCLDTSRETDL
The target of series [9] is Voltage-dependent L-type calcium channel subunit alpha-1C (Homo sapiens, UniProt Q13936). The series is described as follows: Inhibition of human Cav1.2 expressed in HEK293 cells assessed as decrease in calcium […] at >10 uM by FLIPR analysis. It counts as cell-based.
In series [10] the target is Transient receptor potential cation channel subfamily V member 4 (Rattus norvegicus) (UniProt Q9ERZ8). The series is described as follows: Agonist activity at rat TRPV4.
Chain of Transient receptor potential cation channel subfamily V member 4 (Rattus norvegicus) (Q9ERZ8 whole entry): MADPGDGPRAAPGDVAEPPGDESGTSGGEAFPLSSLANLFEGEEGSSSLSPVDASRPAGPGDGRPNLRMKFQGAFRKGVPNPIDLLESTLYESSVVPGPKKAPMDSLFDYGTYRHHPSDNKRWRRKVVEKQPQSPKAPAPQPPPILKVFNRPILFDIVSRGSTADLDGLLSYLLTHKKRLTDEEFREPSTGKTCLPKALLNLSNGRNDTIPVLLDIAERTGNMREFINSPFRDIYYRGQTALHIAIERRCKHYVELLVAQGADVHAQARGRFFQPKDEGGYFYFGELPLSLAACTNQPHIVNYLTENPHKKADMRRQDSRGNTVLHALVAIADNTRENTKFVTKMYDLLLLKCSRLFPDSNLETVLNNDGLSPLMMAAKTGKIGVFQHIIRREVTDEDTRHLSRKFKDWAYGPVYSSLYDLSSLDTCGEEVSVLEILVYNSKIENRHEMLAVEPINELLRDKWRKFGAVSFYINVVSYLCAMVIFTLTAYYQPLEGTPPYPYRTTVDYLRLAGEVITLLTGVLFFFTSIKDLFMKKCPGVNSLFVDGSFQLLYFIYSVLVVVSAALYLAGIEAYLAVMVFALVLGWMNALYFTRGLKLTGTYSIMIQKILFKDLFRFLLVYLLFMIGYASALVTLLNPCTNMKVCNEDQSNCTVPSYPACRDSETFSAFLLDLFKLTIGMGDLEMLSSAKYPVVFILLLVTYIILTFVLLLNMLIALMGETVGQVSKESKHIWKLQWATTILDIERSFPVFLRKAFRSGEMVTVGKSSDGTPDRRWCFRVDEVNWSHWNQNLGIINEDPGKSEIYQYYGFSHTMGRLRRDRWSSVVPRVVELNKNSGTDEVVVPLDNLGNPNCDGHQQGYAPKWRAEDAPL
Series [11] concerns the target T1, Transient receptor potential cation channel subfamily V member 4. Kind of series: Agonist activity at human TRPV4.
Series [12] has as its target Transient receptor potential cation channel subfamily V member 4 (Rattus norvegicus, UniProt Q9ERZ8). Kind of series: Antagonist activity at rat TRPV4.
In series [13] the test system is Rattus norvegicus. The series is described as follows: Decrease in lung/body weight ratio in GSK1016790A-induced Sprague-Dawley rat pulmonary edema model at 10 mg/kg, iv administered 30 mins prior to GSK-1016790A injection. It counts as functional, organism-based. Details: dose 10 mg/kg. In short, it runs like this:
(§2)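 Rats given vehicle, 3 or 10 mg/kg iv 30 min before iv challenge with the TRPV4 agonist GSK1016790A at rising doses. Mean arterial pressure recorded during pretreatment and after agonist. Pulmonary edema scored as wet lung weight/body weight ratio, compared with vehicle-treated rats. Plasma drug levels measured at both doses.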

For series [14], the system named is Rattus norvegicus. The series is described as follows: Decrease in lung/body weight ratio in GSK1016790A-induced Sprague-Dawley rat pulmonary edema model at 3 mg/kg, iv administered 30 mins prior to GSK-1016790A injection. It counts as functional, organism-based. The arrangement: dose 3 mg/kg. The essentials: as §2
Series [15] deals with Rattus norvegicus. The series is described as follows: Effect on mean arterial pressure in Sprague-Dawley rat at 3 to 10 mg/kg, iv. It counts as ADME, organism-based, Artery. Details: dose 3-10 mg/kg, route intravenous. The note with it: in vivo. In short, it runs like this:
as §2

For series [16], the system named is Rattus norvegicus. The series is described as follows: Reduction of GSK-1016790A-induced decrease in mean arterial pressure in iv dosed Sprague-Dawley rat administered 30 mins prior to GSK-1016790A injection. It counts as functional, organism-based. The note with it: Artery. The essentials:
as §2

Series [17] has as its system Plasma. The series is described as follows: Fraction unbound in rat plasma. It counts as ADME, cell-free.
Series [18] concerns Plasma. The series is described as follows: Fraction unbound in human plasma. It counts as ADME, cell-free.

What is called IC50 is the concentration at which inhibition is half-maximal. What is called bioavailability is dose-corrected exposure relative to a reference, in per cent. A low value points to poor availability. In general, half-life refers to how long it takes for the measured level to halve. Low readings indicate fast loss, high ones slow loss. What is called clearance is the volume of plasma or blood freed of the substance per unit of time.

SMILES strings stand for the structures. Active and inactive are the calls of the source. The rule behind the calls is not given here.

T1 sequence (Q9HBA0 whole entry): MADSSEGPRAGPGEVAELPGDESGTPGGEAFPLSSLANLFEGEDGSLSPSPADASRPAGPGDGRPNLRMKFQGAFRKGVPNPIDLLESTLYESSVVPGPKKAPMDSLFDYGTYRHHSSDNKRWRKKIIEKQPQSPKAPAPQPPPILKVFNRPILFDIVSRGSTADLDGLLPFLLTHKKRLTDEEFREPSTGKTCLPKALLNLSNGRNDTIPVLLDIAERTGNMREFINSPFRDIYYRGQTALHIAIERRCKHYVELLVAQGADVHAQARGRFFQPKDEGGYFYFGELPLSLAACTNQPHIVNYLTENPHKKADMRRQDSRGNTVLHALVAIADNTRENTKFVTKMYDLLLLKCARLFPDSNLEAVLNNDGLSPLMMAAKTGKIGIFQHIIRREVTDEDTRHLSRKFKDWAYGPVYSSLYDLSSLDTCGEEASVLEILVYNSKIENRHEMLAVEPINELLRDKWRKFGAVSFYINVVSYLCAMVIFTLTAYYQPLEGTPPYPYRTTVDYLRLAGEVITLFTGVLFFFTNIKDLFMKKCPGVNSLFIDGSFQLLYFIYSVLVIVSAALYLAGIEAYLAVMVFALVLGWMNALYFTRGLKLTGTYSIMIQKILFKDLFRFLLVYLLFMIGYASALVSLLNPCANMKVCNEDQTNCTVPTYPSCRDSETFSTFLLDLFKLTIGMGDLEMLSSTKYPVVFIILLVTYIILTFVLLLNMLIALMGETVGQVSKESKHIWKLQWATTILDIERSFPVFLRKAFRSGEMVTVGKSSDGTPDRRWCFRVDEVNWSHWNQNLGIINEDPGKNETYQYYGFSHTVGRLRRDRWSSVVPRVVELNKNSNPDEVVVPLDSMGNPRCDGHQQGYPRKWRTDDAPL
Chain of Transient receptor potential cation channel subfamily V member 4 (Rattus norvegicus, UniProt Q9ERZ8) (Q9ERZ8 whole entry): as the sequence (Q9ERZ8 whole entry) above

As to `CC(C)Nc1nc2c(C(=O)N(C)C)c(Cl)c(Cl)cc2n1-c1ccc(N2CCCCC2)cc1`, in [1], the IC50 was 631 nM.

On to `COC(=O)C(C)(C)c1ccc(N2CCC(n3c(NC(C)C)nc4c(C(=O)N(C)C)c(Cl)c(Cl)cc43)CC2)cc1`, for which the Stability entry in series [2] was “Unstable”. The t1/2 entry in [3] is given as “BLD”. The IC50 in series [1] came to 15.8 nM.

For `CC(C)Nc1nc2c(C(=O)N(C)C)c(Cl)c(Cl)cc2n1C1CCN(Cc2ccccc2)CC1`, in [1], the IC50 was 1000 nM.

Consider `CC(C)Nc1nc2c(C(=O)N(C)C)c(Cl)c(Cl)cc2n1C1CCN(c2ccc(C3CCCCC3)cc2)CC1`, for which the bioavailability in [4] came out at 7%. Moreover, the half-life in series [5] is 2.8 h. Moreover, in series [6], the clearance came to 9.3 mL/min/kg. Further, the IC50 in series [1] is 31.6 nM.

In [4], `CC(C)Nc1nc2c(C(=O)N(C)C)c(Cl)c(Cl)cc2n1C1CCN(c2ccc(C3(C#N)CCOCC3)cc2)CC1` displayed a bioavailability of 22%. The molecule further had a half-life in series [5] of 2.1 h. Also, the clearance in series [6] came out at 25 mL/min/kg. Moreover, in series [1], the IC50 was found to be 3.2 nM.

In [4], `Cc1cccc(N2CCC(n3c(NC(C)C)nc4c(C(=O)N(C)C)c(Cl)c(Cl)cc43)CC2)c1` yielded a bioavailability of 76%. This molecule had a half-life in series [5] of 3.2 h. In series [6], this molecule came in with a clearance of 12 mL/min/kg. Further, in series [1], the IC50 was 126 nM.

As to `CC(C)Nc1nc2c(C(=O)N(C)C)c(Cl)c(Cl)cc2n1C1CCN(c2ccc(OC(C)C)cc2)CC1`, the bioavailability in series [4] was determined as 36%. This molecule gave a half-life in series [5] of 2.1 h. The molecule further came in with a clearance in [6] of 46 mL/min/kg. Also, in series [1], the IC50 is 12.6 nM.

`Cc1ccc(N2CCC(n3c(NC(C)C)nc4c(C(=O)N(C)C)c(Cl)c(Cl)cc43)CC2)cc1` displayed a bioavailability in series [4] of 38%. This molecule gave a half-life in series [5] of 1.6 h. Moreover, in series [6], the clearance was found to be 18 mL/min/kg. The IC50 in series [1] was found to be 126 nM.

Consider `CC(C)Nc1nc2c(C(=O)N(C)C)c(Cl)c(Cl)cc2n1C1CCN(c2ccc(C(C)(C)C(=O)O)cc2)CC1`, for which the IC50 in [1] was above 10000 nM.

With `CC(C)Nc1nc2c(C(=O)N(C)C)c(Cl)c(Cl)cc2n1C1CCN(C(=O)c2ccc(C(C)(C)C)cc2)CC1`, the IC50 in series [1] was determined as 1260 nM.

`CC(C)Nc1nc2c(C(=O)N(C)C)c(Cl)c(Cl)cc2n1CC1CCN(c2ccccc2)CC1`: in series [1], the IC50 stood at 5010 nM.

On to `CC(C)Nc1nc2c(C(=O)N(C)C)c(Cl)c(Cl)cc2n1C1CCN(c2ccccc2)CC1`, for which the IC50 in series [1] came to 200 nM.

Consider `CC(C)Nc1nc2c(C(=O)N(C)C)c(Cl)c(Cl)cc2n1C1CCN(S(=O)(=O)c2ccc(Cl)cc2)CC1`, for which, in [1], the IC50 is 3980 nM.

As to `CC(C)Nc1nc2c(C(=O)N(C)C)c(Cl)c(Cl)cc2n1C1CCN(c2ccc(C(C)(C)C#N)cc2)CC1`, the “inhibition (INH)” value in series [7] and in series [9] was “Not Active” throughout. The inhibition result in [8] is “inactive”. Also, the outcome in series [10], in [11] and in series [14] was inactive. The IC50 in [12] was 32 nM; in series [1], 31.6 nM. In [4], this molecule showed a bioavailability of 31%. This molecule had a half-life in series [5] of 1.6 h. In [6], this molecule registered a clearance of 13 mL/min/kg. In series [13], the outcome was Active. The figures for the Activity result in series [15] and in series [16] were “Non-toxic” and “Dose-dependent effect”, respectively. The “Cp(f)” value was 3.3% in [17] and 4.4% in series [18].

As for `CC(C)Nc1nc2c(C(=O)N(C)C)c(Cl)c(Cl)cc2n1C1CCN(C(=O)Nc2ccccc2)CC1`, in series [1], the IC50 came out at 2510 nM.

Regarding `CC(C)Nc1nc2c(C(=O)N(C)C)c(Cl)c(Cl)cc2n1C1CCN(c2ccc(C(C)(C)C)cc2)CC1`, in [4], the bioavailability worked out at 39%. For the same molecule, the half-life in series [5] is 3.7 h. In [6], this molecule had a clearance of 34 mL/min/kg. In addition, in series [1], the IC50 stood at 50.1 nM.
